Results on 37 sequences are retold here after the array DNA melting data of Ke et al. (doi:10.1101/2024.01.08.574731).

The nature of data set [1]: melting temperature; fluorescence melt of hairpins on a sequencing array, two-state fit, raised by 9.35 °C to match UV melts. To be noted: sodium 0.088 M. In a few lines: (§1)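 Two-state fits, bootstrapped, provided melting temperature and folding enthalpy from Cy3 fluorescence normalised to pre-quench Cy3 and to control constructs. Library hairpins with annealed Cy3 and quencher oligos were imaged on a sequenced MiSeq flow cell in 50 mM Na-HEPES pH 8.0, 25 mM NaCl, at 2.5 °C intervals up to 60 °C. Four replicates were combined with inverse-variance weighting. A 9.35 °C upward shift was applied to fitted temperatures to match UV melts.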

The nature of data set [2]: folding enthalpy; higher = less favourable; fluorescence melt of hairpins on a sequencing array, two-state fit. To be noted: sodium 0.088 M. In short, it runs like this: as §1

With GTGGGCGGAAACGTCCGC (.((.((....)).)).), the Tm in data set [1] came to 54.3 °C. Moreover, the folding enthalpy in data set [2] was -25.4 kcal/mol.

As for GTGGGGACGAAAGTCCAC (((..(((....)))))), the Tm in data set [1] came to 61.8 °C. In addition, the folding enthalpy in data set [2] is -15.4 kcal/mol.

Consider GTGGGGGAAACCCCAC ((((((....)))))), for which, in data set [1], the Tm came out at 68 °C. The folding enthalpy in data set [2] is -31.9 kcal/mol.

Take GTGGGGGGAAACCCCTAC ((.((((....)))).)): in data set [1], the Tm came out at 52.2 °C. Moreover, the folding enthalpy in data set [2] is -17.8 kcal/mol.

Consider GTGGGGGGAAACTCCCAC (((((.(....).))))), for which the Tm in data set [1] was 56.2 °C. Moreover, the folding enthalpy in data set [2] is -35.3 kcal/mol.

In the case of GTGGGTCGAAAGACACAC (((.(((....))).))), in data set [1], the Tm was 63.5 °C. Besides, the folding enthalpy in data set [2] is -47 kcal/mol.

Regarding GTGGGTCGAAAGACGCAC (((.(((....))).))), in data set [1], the Tm was 63.3 °C. Also, in data set [2], the folding enthalpy was -34.3 kcal/mol.

For GTGGGTGAAAACCCAC ((((((....)))))), the Tm in data set [1] was 67.3 °C. Also, in data set [2], the folding enthalpy is -28.1 kcal/mol.

As for GTGGGTGGAAACATCCGC (.((.((....)).)).), the Tm in data set [1] was 44.2 °C. In addition, the folding enthalpy in data set [2] is -26.3 kcal/mol.

GTGGTACCGAAAGGTCAC (((..(((....)))))): the Tm in data set [1] turned out to be 38.4 °C. Moreover, the folding enthalpy in data set [2] was -18.4 kcal/mol.

Turning to GTGGTCCGAAAGGAGCAC (((.(((....))).))), in data set [1], the Tm was 67.6 °C. Further, the folding enthalpy in data set [2] is -34.6 kcal/mol.

With GTGGTCGAAAGACACCAC ((((((....)))..))), in data set [1], the Tm amounted to 42.4 °C. Also, the folding enthalpy in data set [2] is -15.6 kcal/mol.

In the case of GTGGTCGAAAGACCCAC ((((((....))).))), the Tm in data set [1] was found to be 51.1 °C. For the same sequence, the folding enthalpy in data set [2] is -13.2 kcal/mol.

Regarding GTGGTCGAAAGACCTCAC ((((((....)))..))), in data set [1], the Tm was determined as 38 °C. Further, in data set [2], the folding enthalpy was -10.7 kcal/mol.

In the case of GTGGTGCCGAAAGGCCAC (((..(((....)))))), in data set [1], the Tm was 48 °C. Further, the folding enthalpy in data set [2] is -12.8 kcal/mol.

Regarding GTGGTGGAAACACCAC ((((((....)))))), the Tm in data set [1] stood at 66.6 °C. Besides, the folding enthalpy in data set [2] is -34.7 kcal/mol.

Consider GTGGTGGGAAACCATCAC (((.(((....))).))), for which, in data set [1], the Tm is 51.2 °C. Also, the folding enthalpy in data set [2] was -43.1 kcal/mol.

On to GTGGTGGGAAACCGCCAC ((((.((....)).)))), for which, in data set [1], the Tm was 61.9 °C. For the same sequence, in data set [2], the folding enthalpy was -40.2 kcal/mol.

Take GTGGTTACGAAAGTACAC (((..(((....)))))): the Tm in data set [1] was 35.5 °C. In addition, the folding enthalpy in data set [2] was -20.7 kcal/mol.

In the case of GTGGTTGGAAACAACTAC ((.((((....)))).)), the Tm in data set [1] came to 47.8 °C. Also, the folding enthalpy in data set [2] is -24.8 kcal/mol.

As for GTGGTTGGAAACGACTAC ((.((.(....).)).)), the Tm in data set [1] was 41.8 °C. The folding enthalpy in data set [2] is -25.7 kcal/mol.

GTGGTTGGAAACGATCAC (((.(.(....).).))): the Tm in data set [1] is 34.1 °C. Further, the folding enthalpy in data set [2] was -18 kcal/mol.

GTGGTTTCGAAAGAACAC (((..(((....)))))): the Tm in data set [1] is 31.3 °C. The folding enthalpy in data set [2] is -15.6 kcal/mol.

Regarding GTGTAAGAAATTACAC ((((((....)))))), the Tm in data set [1] stood at 46.1 °C. Besides, the folding enthalpy in data set [2] is -29.2 kcal/mol.

Regarding GTGTAAGGAAACTCACAC ((((.((....)).)))), in data set [1], the Tm came to 32.8 °C. The folding enthalpy in data set [2] is -16.9 kcal/mol.

With GTGTAAGGAAACTTGCAC (((.(((....))).))), the Tm in data set [1] was 45.1 °C. The folding enthalpy in data set [2] was -31 kcal/mol.

For the sequence GTGTACGAAAGTATACAC ((((((....)))..))), the Tm in data set [1] worked out at 44.9 °C. Besides, in data set [2], the folding enthalpy was -22 kcal/mol.

GTGTACGAAAGTATTCAC ((((((....)))..))): in data set [1], the Tm was 28.7 °C. The folding enthalpy in data set [2] was -11.8 kcal/mol.

Regarding GTGTAGGGAAACTTGCAC (((.(.(....).).))), in data set [1], the Tm is 29.4 °C. Besides, the folding enthalpy in data set [2] is -17.7 kcal/mol.

GTGTATGAAAATACAC ((((((....)))))): the Tm in data set [1] turned out to be 52.5 °C. Besides, the folding enthalpy in data set [2] is -36.1 kcal/mol.

Turning to GTGTATGGAAACATATAC ((.((((....)))).)), the Tm in data set [1] was determined as 37.8 °C. The folding enthalpy in data set [2] was -37 kcal/mol.

Regarding GTGTATGGAAACGTACAC (((((.(....).))))), the Tm in data set [1] is 47.2 °C. For the same sequence, in data set [2], the folding enthalpy is -33.9 kcal/mol.

Turning to GTGTCACCGAAAGGTCAC (((..(((....)))))), the Tm in data set [1] stood at 38.2 °C. Further, the folding enthalpy in data set [2] was -20.5 kcal/mol.

GTGTCACGAAAGTGTCAC (((.(((....))).))): the Tm in data set [1] was found to be 53.5 °C. Further, the folding enthalpy in data set [2] was -40.4 kcal/mol.

As to GTGTCAGGAAACCGACAC (((((.(....).))))), the Tm in data set [1] was determined as 49.2 °C. Moreover, the folding enthalpy in data set [2] was -42.6 kcal/mol.

As for GTGTCCCGAAAGGGCAC (((.(((....)))))), the Tm in data set [1] was determined as 65.2 °C. Also, the folding enthalpy in data set [2] is -26.1 kcal/mol.

With GTGTCCCGAAAGGGTCAC (((.(((....))).))), in data set [1], the Tm was found to be 57.9 °C. Also, the folding enthalpy in data set [2] is -30.8 kcal/mol.
